Experimental data taken from paper PMC3001191 (Cancer research, 2010).

Tests used:
[1] = tested on: ^V600EBRAF-expressing Ba/F3 cells; experiment: DNA synthesis; assay type: cell-based; settings: Mus musculus, BaF3, 24 h, read-out: growth (DNA synthesis) inhibition
Outline: (§1)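 Ba/F3 lines stably expressing the mutant BRAF were cultured in RPMI1640 with 10% FBS at 37 °C in 10% CO2. Cells (1-5 × 10^4 per well) were exposed to compound for 24 h, with 0.08 µCi [3H]-thymidine added per well for the last 4 h. Cells were then captured on glass-fibre filters and washed twice with PBS and twice with methanol. Incorporated label was counted by scintillation.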

[2] = tested on: ^V600EBRAF A375M melanoma xenografts; experiment: Therapy study, xenograft growth; assay type: in vivo, mice; settings: 20 mg/kg q.d. p.o. for 24 d, on completion of the experiment, p<0.05
Outline: (§2)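 Female Crl:CD1-Foxn1nu mice (>6 weeks) were implanted s.c. with 10^7 A375M or 7 × 10^6 SW620 cells. Tumors grew to 50–150 mm3, and groups of 8 were assigned by stratified tumor volume. Mice received 20 mg/kg/d by gavage (10 ml/kg, DMSO:water 1:19) or vehicle, for 24 d (A375M) or 23 d (SW620). Calipers measured tumors every 3-4 d, and mean volume ± SEM was plotted.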

[3] = tested on: cancer cell lines harboring ^V600D/EBRAF mutations; experiment: SRB growth inhibition assay, cell line panel; assay type: cell-based, human; settings: 5 d exposure, ^V600D/EBRAF mutant lines
Outline: (§3)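 Growth inhibition was measured by sulforhodamine B across a panel of melanoma, colon and breast cancer cell lines after 5 d continuous exposure. Seeding density was optimized per line to keep growth logarithmic. Curves used 10-point dilution series in quadruplicate and were fitted to give IC50/GI50. Lines were grouped by BRAF/RAS mutation status for comparison.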

[4] = tested on: ERK1/2 phosphorylation in WM266.4 cells; experiment: Phospho-ERK cell-based ELISA; set-up: species or system human; settings: cellular potency greater
PDGFRβ = PDGFRβ (Homo sapiens, UniProt P09619); experiment: Z'-LYTE SelectScreen kinase profiling; assay type: biochemical
[5] = tested on: ^T529N,V600EBRAF-expressing Ba/F3 cells; experiment: DNA synthesis; assay type: cell-based; settings: Mus musculus, BaF3, 24 h, read-out: growth (DNA synthesis) inhibition
Outline: as §1

[6] = tested on: MEK and ERK phosphorylation in KRAS mutant SW620 colorectal carcinoma cells; experiment: Western blotting of MAPK signaling; assay type: cell-based, human; settings: 24 h
Outline: (§4)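 Cells in DMEM with 10% FBS were exposed to a concentration series for 24 h and lysed. Lysates were blotted for phospho-MEK1/2, MEK1, phospho-ERK1/2, ERK2 and cyclin D1. Detection used Alexa Fluor 680 and 800CW secondary antibodies, with quantification on an infrared scanner.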

KIT = KIT (Homo sapiens, UniProt P10721); experiment: Z'-LYTE SelectScreen kinase profiling; assay type: biochemical
SKMEL23 cells = experiment: SRB growth inhibition assay, cell line panel; assay type: cell-based, human
Outline: as §3

VEGFR2 = VEGFR2 (Homo sapiens, UniProt P35968); experiment: Z'-LYTE SelectScreen kinase profiling; assay type: biochemical
[7] = tested on: ^V600EBRAF mutant HT29 cells; experiment: SRB growth inhibition assay, cell line panel; assay type: cell-based, human
Outline: as §3

LCK = LCK (Homo sapiens, UniProt P06239); experiment: Z'-LYTE SelectScreen kinase profiling; assay type: biochemical
BRAF = BRAF (Homo sapiens, UniProt P15056); experiment: Z'-LYTE SelectScreen kinase profiling; assay type: biochemical
RET = RET (Homo sapiens, UniProt P07949); experiment: Z'-LYTE SelectScreen kinase profiling; assay type: biochemical
[8] = tested on: MEK and ERK phosphorylation in BRAF wild-type D35 melanoma cells; experiment: Western blotting of MAPK signaling; assay type: cell-based; settings: 24 h, concentrations up to 10 μM
Outline: as §4

[9] = tested on: WM266.4 (^V600DBRAF) cells; experiment: DNA synthesis; assay type: cell-based, human; settings: WM266.4 cells, 0.1 μM 1t for 24 h
Outline: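 Cells were grown in DMEM with 10% FBS at 37 °C in 10% CO2. They were seeded at 10^5 per well in 6-well plates and treated with 0.1 µM compound for 24 h. DNA synthesis was measured with 0.8 µCi tritiated label per well. Cells were harvested by trypsinization and an aliquot was filter-captured and scintillation-counted as for suspension cells.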

FGFR1 = FGFR1 (Homo sapiens, UniProt P11362); experiment: Z'-LYTE SelectScreen kinase profiling; assay type: biochemical
Pharmacokinetics in mice = assay type: in vivo; settings: for concentration at 18 h: po, 10 mg/kg
Outline: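 Female BALB/cAnNCrl mice over 6 weeks old were dosed i.v. at 2 mg/kg (10 ml/kg, DMSO:Tween 20:water 10:1:89). Others received 10 mg/kg by oral gavage (10 ml/kg, DMSO:water 1:19). At 5 min (i.v. only), 15 and 30 min, and 1, 3, 6 and 18 h, 3 mice per point gave heparinized blood for plasma under isoflurane. Femoral muscle was also collected. Plasma levels were compared with the mean 5-d SRB GI50 of BRAF-mutant lines.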

^T529N,V600EBRAF = ^T529N,V600EBRAF (Homo sapiens, UniProt P15056, T529N/V600E); experiment: DELFIA kinase assay, gatekeeper mutant; assay type: biochemical; settings: at up to 10 μM
Outline: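 Full-length recombinant BRAF construct carrying the gatekeeper and activating substitutions was tested in a 96-well DELFIA assay. The assay measured direct phosphorylation of bacterially produced GST-MEK at 100 µM ATP. Reactions ran in duplicate for 45 min at 20°C, within the linear range, across an 11-concentration response curve. Each value was the mean of 3 independent assays.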

MET = MET (Homo sapiens, UniProt P08581); experiment: Z'-LYTE SelectScreen kinase profiling; assay type: biochemical
[10] = tested on: cell lines in which BRAF is wildtype; experiment: SRB growth inhibition assay, cell line panel; assay type: cell-based, human; settings: 5 d exposure
Outline: as §3

^V600EBRAF = ^V600EBRAF (Homo sapiens, UniProt P15056, V600E); experiment: Z'-LYTE SelectScreen kinase profiling; assay type: biochemical
[11] = tested on: MEK phosphorylation in SW620 xenografts; experiment: Pharmacodynamics, MEK phosphorylation in tumor xenografts; assay type: in vivo, mice; settings: single p.o. dose 20 mg/kg, 4 h, KRAS mutant SW620 tumors
Outline: (§5)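 Female Crl:CD1-Foxn1nu mice (>6 weeks) were inoculated s.c. with 10^7 A375M or 7 × 10^6 SW620 cells. Tumors were grown to 50–150 mm3. Groups of 3-4 mice received one 20 mg/kg oral gavage dose or vehicle and were culled 4 h later. Tumors were snap-frozen, lysed in NP40 buffer and homogenised. Equal protein was probed by quantitative fluorescent Western blot for phospho-MEK1/2 and total MEK1.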

p38α = p38α (Homo sapiens, UniProt Q16539); experiment: Z'-LYTE SelectScreen kinase profiling; assay type: biochemical
[12] = tested on: MEK phosphorylation in A375M xenografts; experiment: Pharmacodynamics, MEK phosphorylation in tumor xenografts; assay type: in vivo, mice; settings: single oral dose of 20 mg/kg, 4 h, A375M tumors
Outline: as §5

[13] = tested on: ^G12VKRAS mutant human colorectal carcinoma SW620 xenografts; experiment: Therapy study, xenograft growth; assay type: in vivo, mice; settings: 20 mg/kg daily p.o. for 23 d
Outline: as §2

SRC = SRC (Homo sapiens, UniProt P12931); experiment: Z'-LYTE SelectScreen kinase profiling; assay type: biochemical
VEGFR1 = VEGFR1 (Homo sapiens, UniProt P17948); experiment: Z'-LYTE SelectScreen kinase profiling; assay type: biochemical
CRAF = CRAF (Homo sapiens, UniProt P04049, Y340D/Y341D); experiment: Z'-LYTE SelectScreen kinase profiling; assay type: biochemical
[14] = tested on: MEK and ERK phosphorylation in ^V600DBRAF WM266.4 cells; experiment: Western blotting of MAPK signaling; assay type: cell-based, human; settings: 24 h
Outline: as §4

p38γ = p38γ (Homo sapiens, UniProt P53778); experiment: Z'-LYTE SelectScreen kinase profiling; assay type: biochemical
panel of 80 kinases = experiment: Selectivity profile against 80 kinase panel; assay type: biochemical, human; settings: 1 μM 1t
Outline: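 Each of 80 kinases was screened at a single 1 µM concentration using the commercial SelectScreen panel under the provider's protocols. Results were expressed as percent inhibition of kinase activity, and kinases inhibited by >70% were singled out.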

COT = COT (Homo sapiens, UniProt P41279); experiment: Z'-LYTE SelectScreen kinase profiling; assay type: biochemical
SW620 cells = experiment: MTS cell proliferation assay; assay type: cell-based, human; settings: 72 h
Outline: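 SW620 cells in DMEM with 10% FBS received a range of compound concentrations for 72 h. Proliferation was quantified with MTS reagent. Seeding density was optimized so growth stayed logarithmic throughout treatment. Wells were run in quadruplicate, and comparisons used a t-test.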

PDGFRα = PDGFRα (Homo sapiens, UniProt P16234); experiment: Z'-LYTE SelectScreen kinase profiling; assay type: biochemical
Tolerability in mice = assay type: in vivo
^V600EBRAF in cells = settings: cited from earlier work
[15] = tested on: ^V600EBRAF purified kinase; settings: cited from earlier work
[16] = female, BALB/cAnNCrl, mouse, plasma, iv, 2 mg/kg
[17] = continuous daily dosing 20 mg/kg in therapy experiments

BRAF, sequence (P15056 whole entry): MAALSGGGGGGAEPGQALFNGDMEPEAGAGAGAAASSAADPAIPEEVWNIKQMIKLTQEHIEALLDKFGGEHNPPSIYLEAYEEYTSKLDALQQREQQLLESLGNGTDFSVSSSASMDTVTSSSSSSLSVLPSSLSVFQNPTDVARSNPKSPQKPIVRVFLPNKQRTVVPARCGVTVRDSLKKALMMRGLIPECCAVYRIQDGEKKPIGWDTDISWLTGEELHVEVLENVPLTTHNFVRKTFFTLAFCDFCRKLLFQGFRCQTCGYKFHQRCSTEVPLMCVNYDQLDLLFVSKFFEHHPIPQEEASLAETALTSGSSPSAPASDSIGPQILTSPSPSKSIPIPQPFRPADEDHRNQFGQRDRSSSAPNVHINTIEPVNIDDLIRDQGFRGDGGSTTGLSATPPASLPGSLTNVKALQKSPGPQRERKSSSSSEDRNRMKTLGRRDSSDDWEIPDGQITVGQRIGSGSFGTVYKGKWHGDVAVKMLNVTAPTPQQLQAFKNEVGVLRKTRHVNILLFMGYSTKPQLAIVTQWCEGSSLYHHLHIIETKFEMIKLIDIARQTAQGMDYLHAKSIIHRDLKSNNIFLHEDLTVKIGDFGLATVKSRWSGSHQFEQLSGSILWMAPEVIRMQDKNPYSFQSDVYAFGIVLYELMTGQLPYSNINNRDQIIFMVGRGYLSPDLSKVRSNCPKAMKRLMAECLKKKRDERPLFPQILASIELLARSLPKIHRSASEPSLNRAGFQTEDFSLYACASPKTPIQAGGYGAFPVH
VEGFR2, sequence (P35968 20-1356): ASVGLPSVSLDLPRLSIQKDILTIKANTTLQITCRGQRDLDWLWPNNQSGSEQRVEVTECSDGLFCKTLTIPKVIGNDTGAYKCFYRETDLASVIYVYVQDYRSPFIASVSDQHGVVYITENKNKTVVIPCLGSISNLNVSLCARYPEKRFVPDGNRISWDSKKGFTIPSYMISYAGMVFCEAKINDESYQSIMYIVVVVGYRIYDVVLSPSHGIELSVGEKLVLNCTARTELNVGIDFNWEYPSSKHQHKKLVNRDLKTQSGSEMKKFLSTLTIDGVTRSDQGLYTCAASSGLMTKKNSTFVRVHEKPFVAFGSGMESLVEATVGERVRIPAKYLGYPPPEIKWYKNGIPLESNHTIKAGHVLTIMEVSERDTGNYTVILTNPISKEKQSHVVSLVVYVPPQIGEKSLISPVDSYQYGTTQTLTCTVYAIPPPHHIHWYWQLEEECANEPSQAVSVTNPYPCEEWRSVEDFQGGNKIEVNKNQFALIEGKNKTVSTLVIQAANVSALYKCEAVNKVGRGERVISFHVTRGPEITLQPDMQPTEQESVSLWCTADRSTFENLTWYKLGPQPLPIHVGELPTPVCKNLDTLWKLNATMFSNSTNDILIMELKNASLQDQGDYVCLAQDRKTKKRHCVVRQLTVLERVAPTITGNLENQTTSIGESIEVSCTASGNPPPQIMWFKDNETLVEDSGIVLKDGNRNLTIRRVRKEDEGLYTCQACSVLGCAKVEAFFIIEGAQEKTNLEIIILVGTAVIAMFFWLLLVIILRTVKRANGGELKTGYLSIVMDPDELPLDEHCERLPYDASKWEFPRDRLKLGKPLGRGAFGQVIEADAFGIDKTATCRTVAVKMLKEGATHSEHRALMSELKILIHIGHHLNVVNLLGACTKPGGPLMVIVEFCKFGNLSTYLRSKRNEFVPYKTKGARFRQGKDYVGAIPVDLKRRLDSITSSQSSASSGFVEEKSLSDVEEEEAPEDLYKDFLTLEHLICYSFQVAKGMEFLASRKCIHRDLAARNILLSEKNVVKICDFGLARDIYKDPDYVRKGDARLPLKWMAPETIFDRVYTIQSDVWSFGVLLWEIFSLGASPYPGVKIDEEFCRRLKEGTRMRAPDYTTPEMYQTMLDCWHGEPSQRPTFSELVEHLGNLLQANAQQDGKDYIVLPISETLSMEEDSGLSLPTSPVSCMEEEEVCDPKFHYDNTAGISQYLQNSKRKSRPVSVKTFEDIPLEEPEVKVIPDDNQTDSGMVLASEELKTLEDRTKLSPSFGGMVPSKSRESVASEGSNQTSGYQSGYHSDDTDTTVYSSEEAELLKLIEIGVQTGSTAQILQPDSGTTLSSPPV
CRAF, sequence (P04049 306-648 Y340D/Y341D limits assumed): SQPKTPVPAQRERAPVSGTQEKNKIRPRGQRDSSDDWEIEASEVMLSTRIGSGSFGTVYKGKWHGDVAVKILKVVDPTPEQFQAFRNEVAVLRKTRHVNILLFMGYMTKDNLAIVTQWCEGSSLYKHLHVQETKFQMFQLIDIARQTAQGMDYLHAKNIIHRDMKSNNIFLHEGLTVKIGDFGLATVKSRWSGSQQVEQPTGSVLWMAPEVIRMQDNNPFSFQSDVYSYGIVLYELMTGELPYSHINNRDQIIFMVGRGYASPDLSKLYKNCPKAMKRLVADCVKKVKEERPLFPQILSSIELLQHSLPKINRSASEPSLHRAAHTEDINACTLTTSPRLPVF
COT, sequence (P41279 whole entry): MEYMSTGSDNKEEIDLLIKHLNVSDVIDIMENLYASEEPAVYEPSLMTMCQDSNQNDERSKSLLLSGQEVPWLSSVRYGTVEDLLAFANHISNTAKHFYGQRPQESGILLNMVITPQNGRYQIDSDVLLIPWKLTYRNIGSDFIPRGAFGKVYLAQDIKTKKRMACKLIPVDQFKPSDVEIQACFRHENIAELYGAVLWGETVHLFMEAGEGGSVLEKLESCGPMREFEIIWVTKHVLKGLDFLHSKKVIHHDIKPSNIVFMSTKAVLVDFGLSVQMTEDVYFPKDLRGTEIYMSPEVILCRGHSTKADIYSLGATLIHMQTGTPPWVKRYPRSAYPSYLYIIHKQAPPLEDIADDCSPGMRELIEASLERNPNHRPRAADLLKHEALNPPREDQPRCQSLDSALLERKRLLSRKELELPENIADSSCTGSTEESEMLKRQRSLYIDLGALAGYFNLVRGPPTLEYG
^T529N,V600EBRAF, sequence (P15056 whole entry T529N/V600E): as the sequence (P15056 whole entry) above, with T529N, V600E counted along it
p38γ, sequence (P53778 whole entry): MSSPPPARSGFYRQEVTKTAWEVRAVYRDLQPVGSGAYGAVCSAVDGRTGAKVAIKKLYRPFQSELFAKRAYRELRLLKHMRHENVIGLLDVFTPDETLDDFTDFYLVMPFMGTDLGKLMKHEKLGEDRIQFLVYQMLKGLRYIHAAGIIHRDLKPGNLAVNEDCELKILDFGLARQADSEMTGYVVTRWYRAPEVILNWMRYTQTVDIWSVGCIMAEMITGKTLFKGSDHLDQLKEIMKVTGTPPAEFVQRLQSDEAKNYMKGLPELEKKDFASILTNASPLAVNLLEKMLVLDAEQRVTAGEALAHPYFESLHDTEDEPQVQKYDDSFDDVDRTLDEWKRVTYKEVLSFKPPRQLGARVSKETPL
LCK, sequence (P06239 whole entry): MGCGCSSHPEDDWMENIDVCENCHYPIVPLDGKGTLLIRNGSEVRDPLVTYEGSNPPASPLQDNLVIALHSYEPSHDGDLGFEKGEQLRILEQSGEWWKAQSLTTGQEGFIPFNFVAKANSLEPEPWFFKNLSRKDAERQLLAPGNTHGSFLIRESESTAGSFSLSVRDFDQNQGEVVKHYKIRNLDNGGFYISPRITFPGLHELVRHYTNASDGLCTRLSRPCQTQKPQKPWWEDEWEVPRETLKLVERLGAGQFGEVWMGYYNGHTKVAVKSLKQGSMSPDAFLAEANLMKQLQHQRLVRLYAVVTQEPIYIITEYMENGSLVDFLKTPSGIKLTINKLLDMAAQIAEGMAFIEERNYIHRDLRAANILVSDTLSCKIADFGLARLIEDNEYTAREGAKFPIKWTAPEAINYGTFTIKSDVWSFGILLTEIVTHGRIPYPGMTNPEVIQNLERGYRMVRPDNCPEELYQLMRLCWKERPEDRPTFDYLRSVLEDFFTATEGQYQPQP
SRC, sequence (P12931 whole entry): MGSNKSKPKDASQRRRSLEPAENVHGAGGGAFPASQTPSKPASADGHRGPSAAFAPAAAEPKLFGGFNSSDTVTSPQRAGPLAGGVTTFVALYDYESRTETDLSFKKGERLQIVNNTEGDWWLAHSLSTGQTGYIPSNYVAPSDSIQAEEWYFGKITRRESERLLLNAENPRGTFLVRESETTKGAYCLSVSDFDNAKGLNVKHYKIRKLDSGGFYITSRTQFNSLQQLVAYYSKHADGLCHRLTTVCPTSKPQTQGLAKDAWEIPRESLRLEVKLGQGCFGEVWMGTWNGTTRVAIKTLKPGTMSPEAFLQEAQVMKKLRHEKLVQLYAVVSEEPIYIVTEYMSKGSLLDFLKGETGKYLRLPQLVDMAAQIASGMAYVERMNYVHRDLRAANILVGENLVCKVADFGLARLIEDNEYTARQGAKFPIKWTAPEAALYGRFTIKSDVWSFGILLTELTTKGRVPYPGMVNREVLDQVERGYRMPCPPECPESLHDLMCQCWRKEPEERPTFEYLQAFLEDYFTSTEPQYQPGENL
^V600EBRAF, sequence (P15056 whole entry V600E): as the sequence (P15056 whole entry) above, with V600E counted along it
p38α, sequence (Q16539 whole entry): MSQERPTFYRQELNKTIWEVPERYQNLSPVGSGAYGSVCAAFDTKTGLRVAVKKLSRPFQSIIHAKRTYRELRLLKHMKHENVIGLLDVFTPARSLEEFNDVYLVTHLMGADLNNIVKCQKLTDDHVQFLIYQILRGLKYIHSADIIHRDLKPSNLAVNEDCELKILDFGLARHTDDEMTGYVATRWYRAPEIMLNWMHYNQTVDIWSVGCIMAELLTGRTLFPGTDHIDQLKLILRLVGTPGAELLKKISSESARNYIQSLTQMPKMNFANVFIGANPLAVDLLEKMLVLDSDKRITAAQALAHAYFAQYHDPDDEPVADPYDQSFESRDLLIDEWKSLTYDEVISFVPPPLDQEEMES

For `CSc1cc(Oc2ccnc3[nH]c(=O)cnc23)ccc1NC(=O)Nc1cc(C(C)(C)C)nn1-c1ccc(C)cc1` [Compound 1t, 1-(3-tert-butyl-1-p-tolyl-1H-pyrazol-5-yl)-3-(2-(methylthio)-4-(3-oxo-3,4-dihydropyrido[2,3-b]pyrazin-8-yloxy)phenyl)urea], the inhibition at 1 µM [1] was 96%, the tumor growth inhibition [2] was 50% and the growth inhibition [3] was “inhibits the growth”. For the same compound, the “cellular potency relative to inhibition of recombinant ^V600EBRAF in vitro” value [4] was “approximately 4 fold”, the IC50 (PDGFRβ) was 2.43 µM and the inhibition at 1 µM [5] was 21%. The “effect on MEK and ERK phosphorylation” value [6] was “profound increase”, the IC50 (KIT) was over 10 µM and the “sensitivity relative to the other BRAF/RAS wildtype cells” value (SKMEL23 cells) was “considerably more sensitive”. For the same compound, the IC50 (VEGFR2) was 1 µM, the “fold less active against VEGFR2/KDR than against ^V600EBRAF” value (VEGFR2; SelectScreen Panel) was “more than 50 fold” and the “sensitivity relative to the majority of the other BRAF mutant cell lines” value [7] was “less sensitive”. For the same compound, the IC50 (LCK) was 0.006 µM, the IC50 (BRAF) was 0.081 µM and the “fold less active against wildtype BRAF than against ^V600EBRAF” value (BRAF; SelectScreen Panel) was “more than 6 fold”. For the same compound, the IC50 (RET) was 4.86 µM, the “MEK and ERK phosphorylation / cyclin D1 response” value [8] was “no such responses are observed” and the “inhibition of DNA synthesis” value [9] was “profound inhibition”. For the same compound, the IC50 (FGFR1) was 2.58 µM, the concentration at 18 h (Pharmacokinetics in mice; female, BALB/cAnNCrl, mouse, femoral muscle) was over 3 µM and the clearance (Pharmacokinetics in mice; [16]) was 0.00667 mL/min. For the same compound, the half-life (Pharmacokinetics in mice; [16]) was 6.8 h, the concentration at 18 h (Pharmacokinetics in mice; female, BALB/cAnNCrl, mouse, plasma) was over 19 µM and the “plasma concentration relative to average GI50 for BRAF mutant cancer cell lines” value (Pharmacokinetics in mice; mice) was “over 100 fold”. For the same compound, the “inhibition of ^T529N,V600EBRAF kinase activity” value (^T529N,V600EBRAF) was “not inhibited”, the IC50 (MET) was over 10 µM and the growth inhibition [10] was “relatively ineffective”. For the same compound, the IC50 (^V600EBRAF) was 0.013 µM, the “increase in MEK phosphorylation” value [11] was 2 fold and the IC50 (p38α) was 0.285 µM. The “inhibition of MEK phosphorylation” value [12] was “observed”, the tumor growth inhibition [13] was “No inhibition of tumor growth” and the IC50 (SRC) was 0.023 µM. The IC50 (VEGFR1) was 5.16 µM, the IC50 (CRAF) was 0.012 µM and the “concentration inhibiting MEK and ERK phosphorylation” value [14] was 10 to 100 nM. For the same compound, the IC50 (p38γ) was 1.02 µM, the “inhibition of kinases in an 80 kinase panel” value (panel of 80 kinases) was “failed to inhibit most of the kinases” and the IC50 (COT) was over 10 µM. For the same compound, the effect on proliferation (SW620 cells) was “small increase in proliferation”, the IC50 (PDGFRα) was 0.439 µM and the “adverse effects / body weight” value (Tolerability in mice; 10 and 20 mg/kg/d p.o. for 4 d, body weight monitored a further 27 d) was “No adverse effects were observed”. The body weight loss (Tolerability in mice; [17]) was “less than 10%” and the deaths (Tolerability in mice; [17]) was “does not cause any deaths”.
In the case of `CNC(=O)c1cc(Oc2ccc(NC(=O)Nc3ccc(Cl)c(C(F)(F)F)c3)cc2)ccn1` [sorafenib], the “activity against ^V600EBRAF in cells” value (^V600EBRAF in cells) is given as 2 to 5 µM, the “fold less active in cells than against the purified kinase” value (^V600EBRAF in cells) is given as “approximately 100 fold” and the “activity against the purified kinase in vitro” value [15] is given as 40 nM.
